Data as given in ChEMBL document CHEMBL1128218, “New alpha-thiol dipeptide dual inhibitors of angiotensin-I converting enzyme and neutral endopeptidase EC 3.4.24.11” (J Med Chem, 1995).

How the values were obtained:
[1] = target: T1, Angiotensin-converting enzyme (Oryctolagus cuniculus, UniProt P12822); assay: Evaluation of in vitro inhibitory activity against Angiotensin I converting enzyme
T1 sequence (P12822 whole entry): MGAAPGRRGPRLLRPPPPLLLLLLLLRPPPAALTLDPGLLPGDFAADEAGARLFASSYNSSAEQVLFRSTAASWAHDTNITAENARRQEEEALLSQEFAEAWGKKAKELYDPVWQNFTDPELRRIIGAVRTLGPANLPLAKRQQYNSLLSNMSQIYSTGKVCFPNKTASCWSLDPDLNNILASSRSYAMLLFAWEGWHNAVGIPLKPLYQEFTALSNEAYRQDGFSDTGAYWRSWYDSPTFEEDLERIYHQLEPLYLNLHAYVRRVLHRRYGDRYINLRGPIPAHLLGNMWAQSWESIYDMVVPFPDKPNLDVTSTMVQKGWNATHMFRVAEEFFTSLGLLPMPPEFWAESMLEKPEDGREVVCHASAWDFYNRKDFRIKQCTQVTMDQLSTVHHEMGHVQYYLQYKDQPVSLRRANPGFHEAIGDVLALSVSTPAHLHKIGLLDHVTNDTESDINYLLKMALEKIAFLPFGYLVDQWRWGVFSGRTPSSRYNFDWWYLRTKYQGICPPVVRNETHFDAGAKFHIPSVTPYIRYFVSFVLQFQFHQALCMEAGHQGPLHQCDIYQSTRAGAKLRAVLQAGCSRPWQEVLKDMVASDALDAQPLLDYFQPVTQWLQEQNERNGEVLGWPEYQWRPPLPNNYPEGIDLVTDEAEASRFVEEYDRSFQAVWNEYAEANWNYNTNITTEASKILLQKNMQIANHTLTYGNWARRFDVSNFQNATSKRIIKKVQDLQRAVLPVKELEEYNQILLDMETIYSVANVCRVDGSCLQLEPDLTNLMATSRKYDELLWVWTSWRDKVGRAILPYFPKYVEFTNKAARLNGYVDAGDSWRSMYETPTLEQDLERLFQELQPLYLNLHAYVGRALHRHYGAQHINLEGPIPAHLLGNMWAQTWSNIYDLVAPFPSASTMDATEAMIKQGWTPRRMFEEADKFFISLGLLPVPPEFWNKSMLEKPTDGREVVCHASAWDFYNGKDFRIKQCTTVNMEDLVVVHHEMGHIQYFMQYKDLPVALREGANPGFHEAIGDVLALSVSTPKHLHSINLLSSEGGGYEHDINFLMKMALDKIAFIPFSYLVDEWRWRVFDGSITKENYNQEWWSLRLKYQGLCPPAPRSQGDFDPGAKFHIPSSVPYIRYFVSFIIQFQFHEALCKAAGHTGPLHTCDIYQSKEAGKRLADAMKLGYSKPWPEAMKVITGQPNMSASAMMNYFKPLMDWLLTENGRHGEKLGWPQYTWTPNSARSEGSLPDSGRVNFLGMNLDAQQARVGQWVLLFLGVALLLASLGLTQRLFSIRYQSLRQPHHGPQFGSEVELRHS
Outline: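 Rabbit lung ACE in 300 mM NaCl, 100 mM KH2PO4 (pH 8.3). Enzyme and drug mixed, then hippurylhistidylleucine (2 mg/mL stock) added and incubated 75 min at room temperature. Stopped with 1 N NaOH, o-phthalaldehyde added for 10 min at 25 °C, acidified with HCl, OD read at 360 nm.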

Neprilysin = target: T2, Neprilysin (Rattus norvegicus, UniProt P07861); assay: Evaluation of in vitro inhibitory activity against Neutral endopeptidase
T2 sequence (P07861 whole entry): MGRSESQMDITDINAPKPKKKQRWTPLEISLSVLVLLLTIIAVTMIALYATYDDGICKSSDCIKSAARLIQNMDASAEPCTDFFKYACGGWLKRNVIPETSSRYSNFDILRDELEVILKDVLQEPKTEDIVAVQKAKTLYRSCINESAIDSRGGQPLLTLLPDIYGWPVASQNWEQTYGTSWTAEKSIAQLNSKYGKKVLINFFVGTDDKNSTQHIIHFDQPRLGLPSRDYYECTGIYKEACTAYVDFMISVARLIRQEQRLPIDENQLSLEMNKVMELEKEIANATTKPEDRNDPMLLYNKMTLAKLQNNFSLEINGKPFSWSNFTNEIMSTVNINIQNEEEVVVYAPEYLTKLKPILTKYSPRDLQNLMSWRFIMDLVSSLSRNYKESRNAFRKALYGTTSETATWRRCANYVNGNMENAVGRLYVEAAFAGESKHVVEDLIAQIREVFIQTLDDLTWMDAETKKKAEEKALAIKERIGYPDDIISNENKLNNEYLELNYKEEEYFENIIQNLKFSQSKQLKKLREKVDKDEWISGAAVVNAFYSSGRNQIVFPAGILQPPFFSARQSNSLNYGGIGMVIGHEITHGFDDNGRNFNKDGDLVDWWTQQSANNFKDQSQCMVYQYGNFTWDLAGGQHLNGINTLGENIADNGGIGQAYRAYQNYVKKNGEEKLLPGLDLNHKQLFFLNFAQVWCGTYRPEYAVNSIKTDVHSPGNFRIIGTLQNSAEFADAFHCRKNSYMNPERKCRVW
Outline: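 Rat kidney cortex membrane homogenate (4.2 μg protein) preincubated 10 min at 25 °C with increasing inhibitor concentrations. Then 500 μM GAAP (final) in 50 mM Tris pH 7.4 with leucine aminopeptidase M, 25 min at 25 °C. Done in duplicate; IC50 from curves of seven points near the IC50.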

[2] = target: T3, Angiotensin-converting enzyme (Rattus norvegicus) (UniProt P47820); assay: Evaluation of plasma inhibition of Angiotensin I converting enzyme activity in conscious rat 1 hour after intravenous administration at a dose of 10 mg/kg; assay type: functional, organism-based; set-up: dose 10 mg/kg
T3 sequence (whole entry): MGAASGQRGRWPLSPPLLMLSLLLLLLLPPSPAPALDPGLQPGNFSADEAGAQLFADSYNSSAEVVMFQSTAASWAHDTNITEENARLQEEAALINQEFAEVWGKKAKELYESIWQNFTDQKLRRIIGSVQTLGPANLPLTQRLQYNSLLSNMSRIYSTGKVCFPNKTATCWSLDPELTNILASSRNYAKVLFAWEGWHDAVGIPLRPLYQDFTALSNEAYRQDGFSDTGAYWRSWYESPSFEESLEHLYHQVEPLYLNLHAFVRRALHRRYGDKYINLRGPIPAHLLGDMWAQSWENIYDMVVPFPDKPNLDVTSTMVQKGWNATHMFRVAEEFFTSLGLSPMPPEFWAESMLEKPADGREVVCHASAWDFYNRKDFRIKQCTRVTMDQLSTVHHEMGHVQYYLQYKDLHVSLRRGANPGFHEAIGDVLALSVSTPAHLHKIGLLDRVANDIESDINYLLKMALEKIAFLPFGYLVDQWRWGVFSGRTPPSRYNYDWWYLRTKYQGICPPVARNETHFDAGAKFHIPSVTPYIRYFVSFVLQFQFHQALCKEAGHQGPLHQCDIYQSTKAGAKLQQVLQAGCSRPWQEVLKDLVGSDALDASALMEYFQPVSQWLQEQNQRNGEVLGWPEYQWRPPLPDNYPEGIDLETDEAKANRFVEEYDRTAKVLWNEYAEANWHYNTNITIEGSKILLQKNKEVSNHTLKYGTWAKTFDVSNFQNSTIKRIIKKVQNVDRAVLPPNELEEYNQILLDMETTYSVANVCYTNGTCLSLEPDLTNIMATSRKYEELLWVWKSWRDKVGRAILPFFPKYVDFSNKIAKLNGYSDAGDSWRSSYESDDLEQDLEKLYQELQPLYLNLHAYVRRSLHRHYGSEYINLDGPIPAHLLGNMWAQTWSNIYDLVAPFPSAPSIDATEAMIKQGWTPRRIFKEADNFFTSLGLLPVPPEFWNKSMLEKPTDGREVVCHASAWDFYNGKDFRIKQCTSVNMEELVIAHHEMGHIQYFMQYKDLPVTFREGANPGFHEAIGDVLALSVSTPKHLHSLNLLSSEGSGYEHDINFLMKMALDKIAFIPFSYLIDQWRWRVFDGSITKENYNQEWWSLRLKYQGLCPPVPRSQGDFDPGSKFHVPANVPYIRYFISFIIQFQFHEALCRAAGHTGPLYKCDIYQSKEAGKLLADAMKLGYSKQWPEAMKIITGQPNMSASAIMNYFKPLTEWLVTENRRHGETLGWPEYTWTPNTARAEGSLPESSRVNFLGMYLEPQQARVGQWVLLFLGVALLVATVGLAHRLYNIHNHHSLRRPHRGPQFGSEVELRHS
Outline: (§1)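 Male conscious normotensive Sprague-Dawley rats (275-390 g) fitted the day before with femoral arterial and venous catheters under methohexital anesthesia. Three angiotensin-I challenges (300 ng/kg iv) given as baseline. Compound given iv, ia or po (12.3 mg/kg po dose in 3% cornstarch at 1 mg/mL), then AI challenges repeated at set times. Pressor response compared with the mean baseline response and expressed as % inhibition.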

[3] = target: T3, Angiotensin-converting enzyme (Rattus norvegicus); assay: Evaluation of plasma inhibition of Angiotensin I converting enzyme activity in conscious rat 4 hours after ia administration at a dose of 10 mg/kg; assay type: functional, organism-based; set-up: dose 10 mg/kg; outline: as §1
[4] = target: T3, Angiotensin-converting enzyme (Rattus norvegicus); assay: Evaluation of plasma inhibition of Angiotensin I converting enzyme activity in conscious rat 6 hour after oral administration at a dose of 10 mg/kg; assay type: functional, organism-based; set-up: dose 10 mg/kg; outline: as §1
[5] = target: T3, Angiotensin-converting enzyme (Rattus norvegicus); assay: Evaluation of plasma inhibition of Angiotensin I converting enzyme activity in conscious rat 2 hours after ia administration at a dose of 10 mg/kg; assay type: functional, organism-based; set-up: dose 10 mg/kg; outline: as §1
[6] = target: T3, Angiotensin-converting enzyme (Rattus norvegicus); assay: Evaluation of plasma inhibition of Angiotensin I converting enzyme activity in conscious rat 1 hour after ia administration at a dose of 10 mg/kg; assay type: functional, organism-based; set-up: dose 10 mg/kg; outline: as §1
[7] = target: T3, Angiotensin-converting enzyme (Rattus norvegicus); assay: Evaluation of plasma inhibition of Angiotensin I converting enzyme activity in conscious rat 6 hours after ia administration at a dose of 10 mg/kg; assay type: functional, organism-based; set-up: dose 10 mg/kg; outline: as §1
[8] = target: T3, Angiotensin-converting enzyme (Rattus norvegicus); assay: Evaluation of plasma inhibition of Angiotensin I converting enzyme activity in conscious rat 2 hour after oral administration at a dose of 10 mg/kg; assay type: functional, organism-based; set-up: dose 10 mg/kg
[9] = target: T3, Angiotensin-converting enzyme (Rattus norvegicus); assay: Evaluation of plasma inhibition of Angiotensin I converting enzyme activity in conscious rat 1 hour after oral administration at a dose of 10 mg/kg; assay type: functional, organism-based; set-up: dose 10 mg/kg
[10] = target: T3, Angiotensin-converting enzyme (Rattus norvegicus); settings: Plasma; 10 mg/kg
[11] = target: T3, Angiotensin-converting enzyme (Rattus norvegicus); assay: Evaluation of plasma inhibition of Angiotensin I converting enzyme activity in conscious rat 2 hours after intravenous administration at a dose of 10 mg/kg; assay type: functional, organism-based; set-up: dose 10 mg/kg; outline: as §1

SMILES | IC50 [1] [nM] | inhibition [2] [%] | IC50 (Neprilysin) [nM] | other results
COc1ccc(C[C@H](NC(=O)C2(NC(=O)[C@@H](S)C(C)C)CCCC2)C(=O)O)cc1 | 19 | – | 2.2 | –
O=C(O)[C@H](Cc1ccc(O)cc1)NC(=O)C1(NC(=O)C2(S)CCCC2)CCCC1 | 17 | 3 | 5.2 | –
C[C@H](CS)C(=O)N1CCC[C@H]1C(=O)O | – | – | – | inhibition [3]: 26%; inhibition [4]: 13%; inhibition [5]: 60%; inhibition [6]: 96%; inhibition [7]: 3%; inhibition [8]: 78%; inhibition [9]: 100%; inhibition [10]: 36%
CC(C)CC(NP(=O)(O)OC1O[C@@H](C)[C@H](O)[C@@H](O)[C@H]1O)C(=O)N[C@@H](Cc1c[nH]c2ccccc12)C(=O)O (single isomer, unassigned) [PHOSPHORAMIDON] | – | – | 26 | –

Second part, led by results:

IC50 [1] [nM] | inhibition [2] [%] | SMILES | IC50 (Neprilysin) [nM] | other results
62 | – | CC(C)[C@H](S)C(=O)N[C@@H](Cc1ccc(-c2ccccc2)cc1)C(=O)N[C@@H](Cc1ccc(O)cc1)C(=O)O | – | –
33 | 22 | CC(C)[C@H](S)C(=O)NC1(C(=O)N[C@@H](Cc2ccc(O)cc2)C(=O)O)CCCCC1 | 8.7 | inhibition [11]: 10%
